Assay results reported in paper PMC11579378 (Scientific Reports, 2024).
Where no end group is shown, it is not given here.

Target: ACE1 (Homo sapiens, UniProt P12821)
Assay: In vitro ACE1 inhibition assay
Assay type: biochemical
Summary of the method: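 Commercial WST colorimetric kit, run per the manufacturer's instructions. Test peptides were diluted in PBS to 0.01–100 µM and mixed with substrate buffer and enzyme working solution, then incubated 1 h at 37 °C. Indicator working solution was added for 5 min at room temperature, and absorbance was read at 450 nm. Blanks with and without enzyme were included. Assays were run in triplicate, and IC50 was obtained by nonlinear regression of inhibition against concentration.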

Chain of ACE1 (P12821 30-1306): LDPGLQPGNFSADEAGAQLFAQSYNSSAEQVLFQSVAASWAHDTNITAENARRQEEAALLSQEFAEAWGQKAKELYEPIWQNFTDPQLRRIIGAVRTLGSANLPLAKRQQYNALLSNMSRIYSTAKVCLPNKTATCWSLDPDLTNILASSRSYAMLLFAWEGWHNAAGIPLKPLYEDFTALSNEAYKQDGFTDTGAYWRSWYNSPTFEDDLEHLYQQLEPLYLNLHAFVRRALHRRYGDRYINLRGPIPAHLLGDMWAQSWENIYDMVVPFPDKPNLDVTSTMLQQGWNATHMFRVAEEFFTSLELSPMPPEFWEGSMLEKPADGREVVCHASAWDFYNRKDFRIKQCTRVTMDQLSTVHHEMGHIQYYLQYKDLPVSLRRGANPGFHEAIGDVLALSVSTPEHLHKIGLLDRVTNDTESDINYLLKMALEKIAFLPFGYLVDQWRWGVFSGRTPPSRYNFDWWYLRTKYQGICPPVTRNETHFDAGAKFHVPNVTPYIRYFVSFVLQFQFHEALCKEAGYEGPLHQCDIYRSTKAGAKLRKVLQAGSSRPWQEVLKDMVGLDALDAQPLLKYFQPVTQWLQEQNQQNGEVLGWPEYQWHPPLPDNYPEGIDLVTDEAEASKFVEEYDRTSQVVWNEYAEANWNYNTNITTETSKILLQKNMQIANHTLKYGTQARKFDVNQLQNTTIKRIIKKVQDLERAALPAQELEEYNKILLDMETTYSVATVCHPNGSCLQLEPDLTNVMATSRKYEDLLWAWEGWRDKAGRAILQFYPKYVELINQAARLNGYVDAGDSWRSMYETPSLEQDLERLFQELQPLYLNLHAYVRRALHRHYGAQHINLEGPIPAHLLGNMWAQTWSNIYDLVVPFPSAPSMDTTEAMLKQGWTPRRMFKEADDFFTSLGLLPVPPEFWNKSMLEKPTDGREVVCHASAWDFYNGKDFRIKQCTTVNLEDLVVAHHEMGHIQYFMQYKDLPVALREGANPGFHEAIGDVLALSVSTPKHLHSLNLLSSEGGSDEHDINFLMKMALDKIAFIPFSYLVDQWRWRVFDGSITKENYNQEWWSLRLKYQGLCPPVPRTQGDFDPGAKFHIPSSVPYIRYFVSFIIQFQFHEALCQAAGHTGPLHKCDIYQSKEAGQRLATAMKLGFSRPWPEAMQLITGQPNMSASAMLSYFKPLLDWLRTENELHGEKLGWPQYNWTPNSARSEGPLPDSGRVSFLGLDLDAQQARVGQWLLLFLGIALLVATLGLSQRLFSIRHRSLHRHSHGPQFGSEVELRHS

| Compound | IC50 [µM] |
| --- | --- |
| CC(C)C[C@H](NC(=O)[C@H](Cc1ccccc1)NC(=O)[C@H](CCCCN)NC(=O)[C@H](Cc1ccccc1)NC(=O)[C@H](CC(N)=O)NC(=O)[C@@H](NC(=O)[C@@H]1CCCN1)C(C)C)C(=O)N[C@@H](CO)C(=O)N[C@@H](Cc1cnc[nH]1)C(=O)O [Hp-F, Hemopressin-F] | 6.22 ± 0.44 |
| CC(C)C[C@H](NC(=O)[C@H](CC(C)C)NC(=O)[C@H](CCCCN)NC(=O)[C@H](Cc1ccccc1)NC(=O)[C@H](CC(N)=O)NC(=O)[C@@H](NC(=O)[C@@H]1CCCN1)C(C)C)C(=O)N[C@@H](CO)C(=O)N[C@@H](Cc1c[nH]cn1)C(=O)O [Hp-L, Hemopressin-L] | 3.86 ± 0.87 |
| RVDPVNFKFLSH [RVD-Hp-F, RVD-Hemopressin-F] | 12.4 ± 2.92 |
| RVDPVNFKLLSH [RVD-Hp-L, RVD-Hemopressin-L] | 2.52 ± 0.11 |
| VDPVNFKFLSH [VD-Hp-F, VD-Hemopressin-F] | 10.8 ± 0.79 |
| VDPVNFKLLSH [VD-Hp-L, VD-Hemopressin-L] | 4.54 ± 0.83 |
